Measured values gathered from unrelated publications.
Compare with care: the assays were run in different laboratories.
MET: Hepatocyte growth factor receptor (MET, Homo sapiens, UniProt P08581)
MET Y1235D: Hepatocyte growth factor receptor (MET, Homo sapiens, UniProt P08581, Y1235D)

Structure (SMILES) | target | test | setting | measurement | value
Cc1ccc(NC(=O)c2ccnc(C(F)(F)F)c2)cc1-c1cc(OCCO)nc(N2CCOCC2)c1 | MET | binding | 1 µM | remaining binding | 100%
C=CC(=O)N1CCC([C@@H]2CCNc3c(C(N)=O)c(-c4ccc(Oc5ccccc5)cc4)nn32)CC1 | MET | cell-free assay | 1 µM | inhibition | 7%
Cc1cc(O)c(-c2ccc([C@@H](C)CN(C)C)cc2)c2c1[nH]c(=O)c1sccc12 | MET | cell-free assay, inhibitor | 0.1 µM | inhibition | -0.782%
COc1ccc2[nH]c3c4[nH]c5ccc(OC)cc5c4c4c(c3c2c1)C(=O)NC4=O | Hepatocyte growth factor receptor (MET, Homo sapiens, UniProt P08581, M1250T) | binding | 1 µM | remaining binding | 88%
O=C1C=C(Nc2ccc(OCc3cn(Cc4ccccc4)nn3)cc2)C(=O)c2ccccc21 | MET | enzyme activity, inhibitor, radiometric | 10 µM | inhibition | 18%
C#Cc1cnc(Nc2ccnc(CO)c2)nc1Nc1ccccc1S(C)(=O)=NC#N (centres unmarked) | MET | cell-free assay | 1 µM | remaining signal | 83%
COc1ccc2oc(-c3ccc4nc(N)oc4c3)c/c(=N\c3ccccc3NC(=O)CCN)c2c1 | MET | binding | 1 µM | remaining binding | 106%
CC#CC(=O)N1CCC[C@H]1c1nc(-c2ccc(C(=O)Nc3ccccn3)cc2)c2c(N)nccn12 | MET | enzyme activity, inhibitor | 1 µM | inhibition | 17%
C[C@H]1CC[C@H](n2c3cnccc3c3cnc(Nc4ccc5c(n4)CCN(C(=O)CO)C5)nc32)CC1 | MET Y1235D | cell-free assay | 1 µM | remaining signal | 100%
CC(C)S(=O)(=O)c1ccc2nccc(Nc3ccc4sc(C5CCCC5)nc4c3)c2c1 | MET | enzyme activity, inhibitor | 1 µM | activity vs control | 119%
N#Cc1ccc(NC(=O)Nc2ccccc2)cc1 | MET | cell-free assay, competition with immobilised ligand | 25 µM | remaining binding | 100%
C1=C/COCc2cc(ccc2OCCN2CCCC2)Nc2nccc(n2)-c2cccc(c2)COC/1 | MET Y1235D | binding | 0.1 µM | remaining binding | 100%
CCCCC(=O)Nc1ccc(-c2ccc3ncn(CCC)c(=O)c3c2)cn1 | MET | binding, competition with immobilised ligand | 0.5 µM | remaining binding | 96%
CN1CCN(C(=O)c2ccc(NC(=O)Nc3ccc(N(C)c4ccnc(Nc5ccc(CS(C)(=O)=O)cc5)n4)cc3)cc2)CC1 | MET Y1235D | binding | 1 µM | remaining binding | 4.4%
